Reference: PubChem BioAssay AID617 (SRMLSC, 2007)

tested on: E. coli BW25113 ΔtolC growth inhibition, OD615; assay: growth inhibitors of E. coli tolC mutant, dose response, strain BW25113 ΔtolC::kan (AID 617)
Procedure, shortened: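 Material: E. coli BW25113 ΔtolC::kan bacteria; input: inoculum from 1:1000-diluted 1.5 h subculture; medium: kanamycin-containing LB broth, 50 µg/mL; dosing: compounds in serially diluted dose-response series; incubation: 20 h exposure at 37 °C; measured by: absorbance at 615 nm; control set: chloramphenicol control, 30 µM final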

SMILES | IC50 [µM]
COc1ccc2nc(NC(=O)CSc3nnnn3C3CCCCC3)sc2c1 | 63.6
CCCOc1ccc2oc(=O)c3c(c2c1)CCCN3C(=O)CN1CCc2ccccc2C1 | 14.1
Cc1nc2c(C(=O)NCc3ccc4c(c3)OCO4)c[nH]n2c(=O)c1Cc1ccccc1F | 2.6
O=C(Nc1nc(-c2cc(Cl)sc2Cl)cs1)c1cccs1 | 1.69
O=C(Oc1ccccc1)c1cc2ccccc2o1 | 23.1
O=S(=O)(Nc1ccc2oc(-c3ccccc3)nc2c1)c1ccccc1 | 9.38
CCOC(=O)Cc1csc(NC(=O)c2ccc(S(=O)(=O)N3CCCCC3)cc2)n1 | 91.3
O=C(Nc1cccc(Cl)c1)N(CCN1CCOCC1)Cc1cccc(Cl)c1 | 6.44
CCCN(CCC)C(=O)CSc1nc2ccccc2c(=O)n1C1CCCC1 | 14.2
N#Cc1nc(-c2ccc(OCc3ccccc3)cc2)oc1NCCCn1ccnc1 | 6.08
COC(=O)c1c(C)oc2ccc(OC(=O)c3cccs3)cc12 | 9.49
O=C(Nc1nc(-c2ccccc2)cs1)c1cccs1 | 5.9
Cc1n[nH]c(C)c1S(=O)(=O)N(CC(=O)Nc1ccc2c(c1)OCCO2)c1ccc(C(C)C)cc1 | 19.3
COc1cc(-c2nc(-c3cccc(C)c3)no2)cc(OC)c1OC | 12.2
c1ccc(-c2nc(N3CCCCCC3)nc(-n3ccnc3)n2)cc1 | 7.72
CC1=C(C(=O)OC2CCCC2)C(c2ccc(C)o2)C2=C(CC(c3cccs3)CC2=O)N1 (stereo not given) | 11.2
CC1=CC(C)(C)N2C(=O)C3(C(C#N)=C(N)Oc4cc(O)ccc43)c3cccc1c32 (stereo not given) | 4.14
CCCOc1ccc(C(=O)N2CCN(c3ccc(NC(=O)CC)cc3Cl)CC2)cc1 | 14.6
Cc1cccn2c(=O)c3c(nc12)N1CCC(Cc2ccccc2)CC1C1(C3)C(=O)N(C)C(=O)N(C)C1=O (stereo not given) | 17.7
O=C(CSc1nnc2scc(-c3ccccc3)n12)Nc1nsc(-c2ccccc2)n1 | 13.1
N#Cc1ccc(NC(=O)Nc2ccc(Cl)cc2)cc1 | 0.52
COc1ccc(-c2noc(Cc3ccc(Cl)cc3)n2)cc1OC | 75

SMILES | IC50 [µM]
CCOC(=O)c1csc(Nc2nc3ccc(F)cc3s2)n1 | 5.89
CCCCCc1cc(O)c2c(C)cc(=O)oc2c1 | 2.16
O=C(c1ccco1)N1CCN(c2c(-c3ccccc3)c3cc(Cl)ccc3[nH]c2=O)CC1 | 24
O=S(=O)(NC1CCCC1)c1ccc(S(=O)(=O)N(Cc2cccs2)CC2CCCO2)cc1 (stereo not given) | 21
COc1ccc(OC)c(S(=O)(=O)n2cnc3cc(C)c(C)cc32)c1 | 11.4
COc1cccc(Cn2c(Oc3cccc(C)c3)nc3c2c(=O)n(C)c(=O)n3C)c1 | 14.3
Cc1ccc(Cn2c(SCC(C)C)nc3c2c(=O)n(C)c(=O)n3C)cc1 | 89.6
COCCNc1nc(-n2nc(C)cc2C)nc2sc3c(c12)CCCC3 | 6.71
Cc1ccc(C)c(C(=O)CSc2n[nH]c(-c3ccncc3)n2)c1 | 2
Cc1ccc(C)c(SCC(=O)Nc2nnc(-c3ccccc3)o2)c1 | 4.69
Cc1cc(C)c(O)c(-c2cc(C(=O)Nc3ccc(S(=O)(=O)N4CCOCC4)cc3)[nH]n2)c1 | 6.03
CCCOc1nc2c(c(=O)n(C)c(=O)n2C)n1Cc1cccc2ccccc12 | 28.2
O=C(COc1ccc(Cl)cc1)Nc1nnc(-c2ccc3c(c2)CCCC3)o1 | 0.25
Cn1cc(SCC(=O)Nc2nc3ccccc3s2)c2ccccc21 | 9.23
Cc1ccc(S(=O)(=O)Cn2nnnc2CN2CCCC3(CCCCC3)C2)cc1 | 11.3
CO[C@@]1(NC(=O)Cc2cccs2)C(=O)N2C(C(=O)O)=C(COC(N)=O)CS[C@@H]21 | 2
COc1ccccc1-c1cc(C(=O)N2CCN(c3ccccc3OC)CC2)no1 | 17.9
Cc1cc(N2CCN(c3ccccc3)CC2)nc(-c2ccccc2)n1 | 14.3
COc1ccc2nc3c(cc2c1)c(NC(=O)c1cccs1)nn3CC(C)C | 9.28
O=C(COC(=O)c1ccc(Oc2ccccc2)cc1)Nc1nnc(-c2ccccc2)o1 | 0.96
Cc1c(C(=O)N2CCc3ccccc3C2)sc2nc(-c3ccccc3)cn12 | 13.6
CCn1nc(-c2ccccc2)nc2c(=O)n(C)c(=O)nc1-2 | 2.8

SMILES | IC50 [µM]
O=c1[nH]c(=O)n(C2CCCCCC2)c(O)c1C=NCc1ccc(F)cc1 | 14.6
CCOc1ccccc1C(=O)NC(C(=O)OCC(=O)Nc1nnc(-c2ccccc2)o1)C(C)C (stereo not given) | 7.68
Cc1ccc2cc(CN(Cc3ccc(F)cc3)Cc3nnnn3C3CCCC3)c(=O)[nH]c2c1 | 12.8
O=C(Nc1nnc(-c2ccc(Cl)cc2)o1)c1ccccc1Br | 0.4
COc1ccc(-c2cc(C(=O)N3CCc4ccccc4C3)no2)cc1OC | 16.6
CCC(C)(C)n1nnnc1C(c1cc2ccc(C)cc2[nH]c1=O)N(Cc1cccnc1)Cc1ccco1 (stereo not given) | 15.2
O=C(CSc1ncnc2c1oc1ccccc12)N1CCCc2ccccc21 | 15.1
CS(=O)(=O)N1CCc2cc(-c3csc(NC(=O)Cc4cccs4)n3)ccc21 | 21.7
C(=C\c1ccccc1)/CN1CCN(c2ncnc3c2oc2ccccc23)CC1 | 10.2
Clc1ccc(OCCn2ccnc2)c2ccccc12 | 5.58
CCC(C(=O)N1CCN(c2cccc(Cl)c2)CC1)c1ccccc1 (stereo not given) | 14.2
Cc1nn(Cc2ccccc2)c(C)c1C(=O)OCC(=O)c1cc(C)n(C2CC2)c1C | 11.3
CCOC(=O)c1ccc(-n2[nH]c(-c3ccccc3)cc2=O)cc1 | 8.26
CCN(CC)c1nc(N)c2c(N)nc3c(c2c1C#N)CC(c1ccccc1)O3 (stereo not given) | 6.58
COc1ccc(-n2c(C)nc3c(cnn3-c3ccc(Cl)cc3)c2=O)cc1 | 20.9
COc1ccc(NC(=O)c2cc(-c3cc(C)cc(C)c3O)n[nH]2)cc1Cl | 1.95
CCc1nc2ccccc2c(=O)n1NC(=O)c1c(O)c2cccc3c2n(c1=O)CCC3 | 12.2
CCCn1nnnc1NC(=O)CSc1ccc(Cl)cc1 | 4.21
Cc1ccc(-n2c(C)cc(C(=O)COC(=O)c3c(C)noc3C)c2C)cc1 | 5.61
Brc1cccc(-c2n[nH]c(-c3ccccc3)n2)c1 | 23.8
CC(C)CCOC(=O)c1c(N)n(CC2CCCO2)c2nc3ccccc3nc12 (stereo not given) | 18.3
CCCc1cc(C(=O)N2CCN(c3ccccc3C)CC2)cs1 | 8.52

SMILES | IC50 [µM]
c1ccc(-c2oc3ncnc(NCCCn4ccnc4)c3c2-c2ccccc2)cc1 | 6.05
Cn1c(=O)n(Cc2ccccc2)c(=O)c2c1nc1n2CCCN1Cc1ccccc1 | 42.8
O=c1[nH]c2ccc(S(=O)(=O)N3CCN(c4ccccc4F)CC3)cc2s1 | 57
C/C(O)=c1/ccc2cccc3nc(C)nc1c23 | 26
Cc1cc(NC(=O)c2ccccc2)sc1C | 5.59
COc1ccc(S(=O)(=O)C(C#N)c2nc3ccccc3nc2N2CCCC(C)C2)cc1 (stereo not given) | 6.97
Cc1ccc(C(C(=O)NC2CCCC2)N(Cc2cccs2)C(=O)CNC(=O)c2cccs2)o1 (stereo not given) | 22.3
CN(c1ccccc1)c1nc(N2CCCC2)nc(-n2ccnc2)n1 | 4.03
Cc1cc(=O)[nH]c(SCC(=O)Nc2nc(-c3ccccc3)cs2)n1 | 4.48
Cc1ccc2c(c1)c(C)c(C)n2CC(O)Cn1nc(C)c(Br)c1C (stereo not given) | 11.8
Cc1nn(-c2ccc(F)cc2)c2sc(C(=O)N3CCCCCC3)cc12 | 20.2
O=C(Nc1ccc(Cl)cc1)N1CCC(c2nc(-c3cccs3)no2)CC1 | 6.4
O=C(NCc1ccc2c(c1)OCO2)c1ccc(COc2cccc(Cl)c2)o1 | 7.25
O=C(N1CCN(c2ccccc2F)CC1)C12CC3CC(CC(C3)C1)C2 | 18.6
c1ccc(CN2CCN(c3nc(-c4ccccc4)nc(-n4ccnc4)n3)CC2)cc1 | 6.13
O=C(Nc1cccc2cccnc12)c1ccc(Br)o1 | 10.6
Cn1c(=O)n(CCc2ccccc2)c(=O)c2c1nc1n2CCCN1CCc1ccccc1 | 10.5
O=C(COc1ccccc1)Nc1ccccc1N1CCCCC1 | 25.6
CN(Cc1ccccc1)c1ncnc2c1cnn2-c1ccccc1 | 12.7
Cc1sc2nc(CN(Cc3cccs3)C(=O)NC3CCCCC3)[nH]c(=O)c2c1C | 6.91
CCN(CCNC(=O)C1CCN(Cc2nc(-c3cccc(Cl)c3)oc2C)CC1)c1ccccc1 | 8.04
Cc1nc2c(-c3ccccc3)c(C)[nH]n2c(=O)c1Cl | 3.59

SMILES | IC50 [µM]
COc1cccc(N2CC(C(=O)Nc3ccc(C(=O)OC(C)C)cc3)CC2=O)c1 (stereo not given) | 15
CCOC(=O)c1c(C)oc2ccc(NS(=O)(=O)c3ccc4c5c(cccc35)C(=O)N4)cc12 | 16.3
CCOC(=O)c1cn(CC)c2cc(N3CCCCC3)c(F)cc2c1=O | 3.42
Cc1nn(Cc2ccc(Cl)cc2)c(C)c1NC(=O)c1noc2c1CCCCC2 | 13.4
CCCCCn1c(-c2ccco2)nc2nc3ccccc3nc21 | 84.8
Cc1cc(N2CCCCC2)n2ncc(-c3ccccc3)c2n1 | 17.3
COC(=O)c1[nH]c2ccc(C)cc2c1NS(=O)(=O)c1ccc(F)c(C)c1 | 1.75
N#CC1=C(N)NC(SCc2ccccc2)=C(C#N)C12CCCCC2 | 2.12
Cc1cc(NC(=O)Cn2nnc3sc4c(c3c2=O)CCC(C(C)(C)C)C4)no1 (stereo not given) | 7.77
Cc1cc(NC(=O)C2CCCCC2)nc2c1c(=O)oc1ccccc12 | 11.5
Cc1cc(C)c(C#N)c(N2CCN(CCOc3ccc(Cl)cc3)CC2)n1 | 10.4
OC(COc1ccc2ccccc2c1Br)Cn1ccnc1 (stereo not given) | 7.54
CC1(C)C(=O)OC(c2cc(Br)ccc2O)C(C)(C)C1=O (stereo not given) | 15.4
COc1cccc(NC(=O)N2CCN(c3cccc(C)c3C)CC2)c1 | 13.4
CC(C)(C)n1nnnc1C(c1cccs1)N(Cc1ccccc1)Cc1cccnc1 (stereo not given) | 8.37
CCCn1c(CN(Cc2ccccc2)Cc2ccccc2)nc2c1c(=O)n(C)c(=O)n2C | 7.19
CCCCSC1=C(C#N)C(c2ccccc2C)C(C(=O)OCC)C(=O)N1 (stereo not given) | 11.5
Cc1ccc2cc(C(c3nnnn3C3CCCC3)N(Cc3cccnc3)Cc3ccco3)c(=O)[nH]c2c1 (stereo not given) | 13.7
Cc1ccc(OCc2nc(C#N)c(N3CCN(Cc4ccccc4)CC3)o2)cc1 | 12.9
Cc1ccc(C)c(Cn2c(CN(C)Cc3ccccc3)nc3c2c(=O)n(C)c(=O)n3C)c1 | 14.2
CCOc1ccc(OCCSc2nnnn2C2CCCCC2)cc1 | 14.5
O=C(CN(Cc1ccc2c(c1)OCO2)C(=O)CSc1nc2ccccc2o1)NC1CCCCC1 | 6.11
